In ChEMBL document CHEMBL4513216, “Probing the Open Global Health Chemical Diversity Library for Multistage-Active Starting Points for Next-Generation Antimalarials” (ACS Infect Dis, 2020):

Assay: Toxicity liver stage against HepG2, at 10uM
Assay type: cell-based
Parameters: test concentration 10 uM, cell line HepG2-A16-CD81EGFP
Details: human, HepG2-A16-CD81EGFP cells; read-out: INHIBITION
Summary of the method: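 Uninfected HepG2-A16-CD81EGFP cells, 3 × 10^3 per well, 1536-well, plated on prespotted compound at 10 μM final, parasite-free screening media added to match infected plates; puromycin 10 μM positive, DMSO 0.5% negative; run in parallel with 48 h PbLuc assay at 37 °C, 5% CO2; viability by CellTiter-Glo luminescence, normalized to controls.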

Going from `NC(=O)C1=NC2=NS(=O)(=O)c3ccccc3N2N1Cc1ccc(Cl)cc1` to `NC(=O)CCOc1ccc(NC(=O)c2ccccc2OC(F)F)cc1`, the cytotoxicity at 10 µM rises from 1.75% to 9.62%.

First: CN(Cc1cccnc1)C1CC2(CCN(Cc3cccnc3)CC2)C1
Second: FC1(F)CCN(Cc2ccncc2)CC12CCN(c1cccnc1)C2 (stereo not given)
The cytotoxicity at 10 µM of the first is higher: -87.2% for the first, -94.8% for the second.

Going from `Cc1noc(C)c1CN1C[C@H](OCC2CC2)[C@H]2OCCC[C@H]21` to `Cc1cnn(CC2CCCN2C(=O)c2ccc(OCC3CC3)nc2)c1` (stereo not given), the cytotoxicity at 10 µM rises from -14.9% to -9.86%.

Compared with `Cc1cc(-c2cc(N)c(=O)n(CC(=O)NC3CCCCC3)n2)c(C)o1`, `CC(C)(C)c1cc2ncn(CCCN3CCCCC3CO)c(=O)c2s1` (stereo not given) is lower in cytotoxicity at 10 µM: 6.79% for the first, -5.39% for the second.

Going from `COc1ccc(C)cc1CN1CCCC1Cn1nc(C)nc1C` (stereo not given) to `Cc1nc(C)n(CC2CCCN(CC(=O)Nc3nncs3)C2)n1` (stereo not given), the cytotoxicity at 10 µM falls from 6.57% to -3.79%.

First: Cn1cc(C2CCCN2C(=O)Cn2ccc3ccc(Cl)cc32)cn1 (stereo not given)
Second: CCn1cc(S(=O)(=O)N2CCCC2c2ccc(C)o2)cn1 (stereo not given)
The cytotoxicity at 10 µM of the first is lower: 8.81% for the first, 20.9% for the second.

Going from `CCN1CC(c2ccccc2)CC2(CCN(Cc3ncc[nH]3)CC2)C1` (stereo not given) to `O[C@]1(c2ccccn2)CC[C@@H]2CN(Cc3cccc4ncccc34)C[C@@H]21`, the cytotoxicity at 10 µM falls from 8.25% to -2.09%.

Going from `O[C@H]1CCN(Cc2ccoc2)[C@H]1Cc1cccnc1` to `c1cncc(CN(Cc2ccsc2)Cc2ccc(C3CCCCO3)o2)c1` (stereo not given), the cytotoxicity at 10 µM rises from 2.36% to 14.8%.

Going from `Cc1cc(CN2CCN(c3nn4cc(C)nc4s3)CC2)on1` to `CCn1ccnc1CN1CCCN(C(=O)c2scnc2C)CC1`, the cytotoxicity at 10 µM falls from 6.4% to -7.77%.

Compared with `COc1cccc(C2CC(=O)Nc3c2cnn3C(C)(C)C)c1` (stereo not given), `CNC(=O)CCNC(=O)c1cc(C)n(-c2cccc(OC)c2)c1C` is lower in cytotoxicity at 10 µM: -8.54% for the first, -10.2% for the second.

First: O=C(C1CCC1)N1C[C@@H]2CCN(c3cccnc3)C[C@@H]2C1
Second: O=C(CN1CCCC(c2noc(C3CC3)n2)C1)N1CCCC1 (stereo not given)
The cytotoxicity at 10 µM of the first is lower: -2.13% for the first, 1.87% for the second.

Going from `CC(=O)Nc1ccc(CNC(=O)CNCc2nnc(C)o2)cc1` to `O[C@@H]1CC(CNCc2ccc(Cl)cc2)(COc2cccnc2)C[C@@H]1O` (stereo not given in full), the cytotoxicity at 10 µM falls from 10.7% to -2.23%.

Going from `O=C(NCCc1nnc2n1CCC2)NCC1(c2cccc(F)c2)CC1` to `CCn1c(CN2CCOC(Cn3cncn3)C2)nc2cc(F)ccc21` (stereo not given), the cytotoxicity at 10 µM rises from -7.94% to -4.84%.

Going from `COc1cccc2c3c(c(=O)[nH]c12)CCC(C)(C)O3` to `COc1cccc2ncn(C(C)Cn3cccn3)c(=O)c12` (stereo not given), the cytotoxicity at 10 µM rises from -1.43% to 1.37%.

Compared with `Cc1cc(C)c2cc(CNCc3ccccc3)c3nn(C)c(=O)n3c2c1`, `COc1cc(NCc2ccccc2-n2cncn2)nc(N)n1` is lower in cytotoxicity at 10 µM: -1.47% for the first, -11% for the second.

Going from `Cc1noc(NCc2cn(C)nc2-c2cccnc2)n1` to `CC(C)NC(=O)Nc1ncc(-c2cccnc2)s1`, the cytotoxicity at 10 µM rises from 6.87% to 7.05%.

Compared with `O=C(Nc1nnn[nH]1)c1cc(-c2ccc(Br)s2)n[nH]1`, `Nc1cc(C(=O)NCC2CCN(Cc3cccc(O)c3)C2)ccn1` (stereo not given) is lower in cytotoxicity at 10 µM: -2.71% for the first, -8.69% for the second.

First: CN(Cc1noc(C2CC2)n1)C1CCCN(c2cccnn2)C1 (stereo not given)
Second: Fc1ccccc1Oc1nccnc1C1CCCN(C2CCOCC2)C1 (stereo not given)
The cytotoxicity at 10 µM of the first is higher: -2.66% for the first, -9.4% for the second.

First: O=C(c1cc2cccc(F)c2[nH]1)N1C[C@@H](O)[C@H](N2CCOCC2)C1
Second: O=C(c1ccc(F)cc1)N1CC[C@H]2[C@H]1CCN2CC1CC1
The cytotoxicity at 10 µM of the first is higher: 0.0453% for the first, -1.92% for the second.

First: CCOc1ccnc(N2CCN(C(=O)CCc3ccsc3)CC2)n1
Second: CCc1cnc(N2CCCC(CCC(N)=O)C2)nc1 (stereo not given)
The cytotoxicity at 10 µM of the first is higher: 8.15% for the first, 2.25% for the second.

Compared with `NCCNS(=O)(=O)Cc1ccc(Br)cc1`, `COCc1ccccc1C(=O)NS(=O)(=O)CCCC#N` is lower in cytotoxicity at 10 µM: 19.4% for the first, 5.24% for the second.

Going from `COc1nc(C)c(C(=O)N2CCC(C(O)Cc3ccccc3)CC2)s1` (stereo not given) to `CNC(=O)[C@H]1C[C@H]2CN(Cc3ccc(OC)cc3)C[C@@H]1O2`, the cytotoxicity at 10 µM falls from 4.18% to 3.02%.

First: OCCNc1cc(-c2nccnc2N2CCCC2)c2cc[nH]c2n1
Second: c1ccc(-c2ncc3c(n2)C2(CCN(c4ncccn4)C2)COC3)cc1 (stereo not given)
The cytotoxicity at 10 µM of the first is lower: -7.57% for the first, 1.36% for the second.

Compared with `O=C(NCC1CCN(Cc2cc3ccccc3[nH]2)C1)c1ccsc1` (stereo not given), `CN1CC(C(=O)NCCc2ccc3c(c2)OCCO3)CC1=O` (stereo not given) is lower in cytotoxicity at 10 µM: 15.6% for the first, 5.51% for the second.

Going from `Cc1ccc(N2CCC(Nc3ccc4nnc(C)n4n3)CC2)nc1` to `Cc1cnc2c(C(=O)N(C)Cc3cc(C4CC4)[nH]n3)cnn2c1`, the cytotoxicity at 10 µM falls from 8.56% to -5.71%.

Going from `CC(C)NCC1OCCc2cn(C)nc21` (stereo not given) to `Cc1nn(C)cc1CCC(=O)N1CCCC(n2cncn2)C1` (stereo not given), the cytotoxicity at 10 µM falls from 9.91% to 1.9%.

Going from `CC(=O)N1CCN(CCNS(=O)(=O)c2cc(F)ccc2C)CC1` to `Cc1cnc(N2CCOC3(CCCN(c4ncccn4)C3)C2)nc1` (stereo not given), the cytotoxicity at 10 µM rises from 5.42% to 9.19%.

Compound `CC[C@H](N)Cn1nc(-c2cccs2)oc1=O` has a cytotoxicity at 10 µM of 1.75%.
